Assay outcomes (PubChem BioAssay)
PABP polyA inh: PABP-poly(A) binding inhibition. PABP-poly(A) RNA binding, fluorescence polarization. calls only at 35 µM. actives 1% (n = 290,000);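 further: calls also rest on retests at 20 µM and on dose response follow-up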
Target sequence (P11940 whole entry, looked up): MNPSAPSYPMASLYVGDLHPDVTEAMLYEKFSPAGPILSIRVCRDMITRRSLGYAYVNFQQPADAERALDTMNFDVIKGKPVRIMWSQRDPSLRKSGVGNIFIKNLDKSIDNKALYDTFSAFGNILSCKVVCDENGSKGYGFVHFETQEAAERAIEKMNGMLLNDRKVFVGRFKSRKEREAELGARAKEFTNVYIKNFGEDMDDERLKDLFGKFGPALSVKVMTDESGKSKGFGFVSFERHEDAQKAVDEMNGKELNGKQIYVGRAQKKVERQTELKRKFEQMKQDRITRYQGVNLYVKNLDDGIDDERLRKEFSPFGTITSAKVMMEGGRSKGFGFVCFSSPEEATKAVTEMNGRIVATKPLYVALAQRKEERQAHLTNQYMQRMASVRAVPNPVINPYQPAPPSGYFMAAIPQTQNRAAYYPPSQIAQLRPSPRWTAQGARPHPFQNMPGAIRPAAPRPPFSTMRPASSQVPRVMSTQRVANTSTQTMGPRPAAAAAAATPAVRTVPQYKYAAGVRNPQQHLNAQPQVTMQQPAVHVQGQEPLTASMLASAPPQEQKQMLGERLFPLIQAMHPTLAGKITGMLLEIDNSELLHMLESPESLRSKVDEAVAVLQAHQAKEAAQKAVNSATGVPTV
eIF4H inh: inhibitors of RNA binding by human eIF4H. eIF4H fluorescence polarization binding assay. inhibition, % at 35 µM. actives 0.94% (n = 290,000). AID 2012;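 further: calls also rest on retests at 20 µM and on dose response follow-up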
SKN-1 inh: inhibitors of C. elegans SKN-1. C. elegans VP596 Pgst-4::GFP/RFP ratio, acrylamide-induced, 24 h. inhibition, % at 21.8 µM. actives 0.49% (n = 360,000). AID 624304;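 active means interference check ratio from 0.5 to 1.5 plus GFP to RFP signal ratio inhibition reaching or exceeding a fixed threshold, cut at about 30% in these data, passing the limit was not always enough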
MLLE-PAM2 inh: blocks PAM2 peptide binding to the PABP1 MLLE domain. GST-MLLE / FITC-PAM2 fluorescence polarization. inhibition, % at 20 µM. actives 0.36% (n = 360,000); in the data active means inhibition above about 35%, passing the limit was not always enough;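 further: plate controls were DMSO wells with GST-MLLE for no effect and wells lacking GST-MLLE protein for full effect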
MT1-MMP act inh: inhibitors of human MT1-MMP activation; HT1080 RFP-PRO-GFP cells, GFP/RFP ratio fluorescence, overnight; percent of plate control window, DMSO zero; GFP/RFP ratio change, % at 20 µM; actives 0.061% (n = 360,000); AID 651647;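 active means GFP/RFP ratio change of at least 30% with cell ATP level not reduced by more than half and red fluorescence within 50% of control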
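Material: RFP-PRO-GFP reporter HT1080 cells. Dosing: single-point 20 µM compound, 1% DMSO. Controls: DMSO and RFP-L50D-GFP cell wells. Timing: cells overnight before dosing, compound overnight, 37 °C, 5% CO2. Measure: GFP/RFP fluorescence ratio.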
Active calls of the source: *; i = inactive; u = inconclusive; x = not tested or not shown; + = active, no number. Compounds with a hit are over-represented: about 1.8% of the library has one in this group of screens. Unless noted, how the calls were made is not given here.

SMILES	PABP polyA inh	eIF4H inh	SKN-1 inh	MLLE-PAM2 inh	MT1-MMP act inh
C=CCn1c(N)c(C(=O)Nc2ccc(C)c(C)c2)c2nc3ccccc3nc21	i	-12.9	39.8*	7.3	-5.0
CCCc1cc(=O)[nH]c2nnc(SCC(=O)Nc3cccc(NC(C)=O)c3)n12	x	x	1.9	12.2	7.8
O=C(Nc1cc(-c2ccccc2)[nH]n1)c1ccccc1	i	-3.7	36.7*	1.5	-0.9
O=C1CCCC2=C1C(c1ccc(O)c(O)c1)Nc1ccc3ccccc3c12 (stereo unspecified)	x	x	-5.3	-13.9	-6.9
N#C/C(=C/c1ccc(N2CCOCC2)c([N+](=O)[O-])c1)C(N)=O	+	61.6*	21.3	3.1	6.2
CCCCC(=O)NC(=S)Nc1ccccc1C(=O)Nc1ccccc1	i	-0.7	16.6	40.1*	0.9
Cc1cc(C)cc(-c2nc(-c3ccncc3)no2)c1	i	-3.8	3.2	0.1	2.2
Cc1ccc(NC(=O)C2CCN(S(C)(=O)=O)CC2)c(C)c1	i	-3.7	3.2	-5.7	-0.5
CSc1ccc(CNC(=O)C2(C)CCCN2CC(C)C)cc1 (stereo unspecified)	x	x	-3.8	1.5	1.4
NC(=O)CC(NC(=O)Cc1ccc(Cl)cc1)c1ccc(NCCCN2CCCC2=O)c([N+](=O)[O-])c1 (stereo unspecified)	i	69.0*	11.7	-7.4	5.2
Nc1c(C(=O)Nc2ccccc2)sc2nc3c(c(-c4ccco4)c12)CCC3	+	84.3*	2.3	3.0	-3.9
O=C(O)c1ccccc1C(=O)NCc1ccccc1	i	2.0	3.7	21.5	4.6
CCC(=O)N1CCN(c2nc3ccc(Br)cc3s2)CC1	i	1.4	43.0*	1.9	-0.2
S=c1[nH]nc(-c2ccccc2)n1/N=C/C=C/c1ccco1	i	91.0	2.4	-11.3	-1.7
C=C(C)CN1C(=O)c2ccccc2C1=O	+	56.6	-2.9	-2.9	3.9
COc1ccc(C(=O)NC(=S)Nc2cccc(NC(=O)c3ccco3)c2)cc1[N+](=O)[O-]	i	7.9	5.1	42.0*	1.1
COc1ccc2c(c1)Cc1sc(NC(=O)c3ccccc3)nc1-2	i	12.0	42.5*	14.0	-2.0
CC(=O)Nc1ccc2nc3ccccc3nc2c1	i	34.7	-1.0	41.6*	-6.6
O=C1CSC(=S)N1c1cccnc1	i	4.3	5.9	39.8*	18.1
O=C(/C=C/c1cccs1)c1ccc(Br)cc1	i	-2.9	37.2*	13.2	-2.7
S=c1[nH]nc(-c2cccnc2)n1/N=C/C=C/c1ccco1	i	96.5*	0.3	-14.8	-6.8
Cc1nn(C)c(C)c1CNC(=O)c1cnn2c1NC(c1ccccc1)CC2C(F)(F)F (stereo unspecified)	i	-6.4	9.2	5.5	-0.6
CC(C)(C)OC(=O)N1CCCC1C(=O)NCCc1ccccc1 (stereo unspecified)	+	5.8	5.8	-151.6	6.0
CCC(CC)c1nnc(NC(=O)C2CC(=O)N(CCc3ccc(F)cc3)C2)s1 (stereo unspecified)	i	2.1	12.8	31.7*	0.8
COc1nc(-c2ccccc2)nnc1-c1ccccc1	i	-8.5	51.7*	0.0	-2.7
SMILES	PABP polyA inh	eIF4H inh	SKN-1 inh	MLLE-PAM2 inh	MT1-MMP act inh
CN(c1ccccc1)S(=O)(=O)c1cccc(NC(=O)Cn2cnc3c2c(=O)n(C)c(=O)n3C)c1	i	-14.3	2.4	-6.4	-1.7
CC(C)(c1ccccc1)c1ccc(OCc2ccc(C(=O)O)o2)cc1	x	x	5.7	3.2	1.7
Cc1cccc(OCC(=O)N(Cc2cccs2)C2CCS(=O)(=O)C2)c1C (stereo unspecified)	i	83.0*	20.3	8.6	-0.9
CCOC(=O)c1ccc(CN2C(=O)c3ccccc3S2(=O)=O)cc1	i	5.0	3.0	-1.4	1.5
CN(C(=O)c1cc(COc2ccc(F)cc2Cl)on1)C1CCOC1 (stereo unspecified)	x	x	14.5	-2.1	0.1
Cc1nc2ccccc2c(=O)n1/N=C/c1ccccc1OC(F)F	i	-4.6	7.0	-1.0	-0.8
Cc1cc(=O)oc2cc(OCc3ccc(C(=O)OCC(=O)NC4CCS(=O)(=O)C4)cc3)ccc12 (stereo unspecified)	+	98.9*	1.6	0.7	-0.5
O=[N+]([O-])c1ccc(CSc2ccc(S(=O)(=O)N3CCOCC3)cn2)cc1	x	x	16.1	37.5*	0.9
COc1cc2cc(CN(Cc3nnnn3Cc3ccccc3)CC3CCCO3)c(=O)[nH]c2cc1OC (stereo unspecified)	+	53.6*	6.9	16.7	1.2
Cc1ccc(-c2cc(C(=O)N(C)CC(=O)Nc3ccccc3Br)c3ccccc3n2)o1	x	x	-14.0	7.5	-4.1
Cc1ccccc1C(=O)N[C@H](C(=O)OCC(=O)NC1CC1)C(C)C	x	x	-1.0	-25.4	1.0
CC(=O)Oc1ccccc1/C=C/c1nc2ccccc2c(=O)o1	i	15.5	20.1	-25.5	-5.7
CC(CNC(=O)CC[C@H]1O[C@@H](n2cnc3c(NC(=O)c4ccccc4)ncnc32)[C@H](O)[C@@H]1O)c1ccccc1 (stereo partly specified)	x	x	6.9	-4.6	2.5
c1ccc(CSc2ncnc3ccccc23)cc1	i	-2.2	59.2*	-12.6	-8.0
CN(CCOc1ccccc1)Cc1ccccc1	x	x	13.9	14.5	1.7
N#C/C(=C\c1cccnc1)c1ccc(Br)cc1	i	1.9	44.5*	-3.6	-1.8
COc1ccc2nc(N3CCCC3)c(C#N)cc2c1	u	u	-10.2	31.4	-11.5
CCN(CC)C(=O)CSc1nnc(SC(C)C(=O)NC2CC2)s1 (stereo unspecified)	x	x	-0.1	2.9	-3.6
CCN1/C(=C/c2ccc3cc(C)ccc3[n+]2CC)Sc2cc(C)ccc21	i	-42.0	55.7	-173.6	-23.2
COc1ccc2c(c1)C(=O)N1[C@H]3c4cc(Br)ccc4OC[C@@H]3[C@H](c3ccccc3)[C@]1(C)C(=O)N2	x	x	10.7	-3.1	-19.7
CCCCCCCn1c(NC(=O)CC)nc2ccccc21	+	73.5*	30.7	-8.4	-5.4
COc1ccc(-n2c(C)cc(/C=C/c3nc(O)c([N+](=O)[O-])c(=O)[nH]3)c2C)cc1	i	45.8	5.1	6.1	-3.4
O=S1(=O)CC(N2CC=CC2)CN1Cc1ccccc1 (stereo unspecified)	x	x	0.6	-13.4	3.5
Cc1ccc(NC(=O)c2cc(-n3cnnc3)ccc2Cl)cc1	i	-7.9	-17.8	-2.0	-0.4
